In ChEMBL document CHEMBL4715833, “Design, synthesis, in-vitro, in-vivo and in-silico studies of pyrrolidine-2,5-dione derivatives as multitarget anti-inflammatory agents” (Eur J Med Chem, 2020):
Active and inactive are the calls of the source. The calls are words filed in the database; no cut-off is given here.

Experiments:
Mus musculus [1] = assay: Antiinflammatory activity in histamine-induced paw edema in Balb/c mouse assessed as inhibition of paw edema at 100 mg/kg, ip administered 1 hr prior to histamine challenge and measured after 1 hr relative to control; type: functional; details: time 2 hrs
How it was run: (§1)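 BALB/c mice of either sex (30–35 g), 8 per group, dosed i.p. with 10% DMSO, reference drug or compound (100 mg/kg). After 1 h, subplantar irritant: PGE2 0.01 µg/ml, bradykinin 20 µg/ml, histamine 0.1 ml of 1 mg/ml, or leukotriene 10 µg/ml.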

Mus musculus [2] = assay: Antiinflammatory activity in PGE2-induced paw edema in Balb/c mouse assessed as inhibition of paw edema at 100 mg/kg, ip administered 1 hr prior to PGE2 challenge and measured up to 5 hrs relative to control; type: functional; details: time 2-6 hrs; how it was run: as §1
Mus musculus [3] = assay: Antiinflammatory activity in histamine-induced paw edema in Balb/c mouse assessed as inhibition of paw edema at 100 mg/kg, ip administered 1 hr prior to histamine challenge and measured after 5 hrs; type: functional, organism-based; details: time 6.0 hrs; how it was run: as §1
Mus musculus [4] = assay: Antiinflammatory activity in PGE2-induced paw edema in Balb/c mouse assessed as inhibition of paw edema at 100 mg/kg, ip administered 1 hr prior to PGE2 challenge and measured after 1 hr relative to control; type: functional; details: time 2 hrs; how it was run: as §1
[5] = Antiinflammatory activity assessed as inhibition of heat-induced albumin denaturation preincubated for 20 mins followed by heating at 51 degC and measured after 3 mins by UV-vis spectrophotometric method
Mus musculus [6] = assay: Antiinflammatory activity in histamine-induced paw edema in Balb/c mouse assessed as inhibition of paw edema at 100 mg/kg, ip administered 1 hr prior to histamine challenge and measured after 4 hrs relative to control; type: functional; details: time 5 hrs; how it was run: as §1

Row | SMILES | inhibition in vivo at 100 mg/kg (Mus musculus [1]) [%] | inhibition in vivo at 100 mg/kg (Mus musculus [2]) [%] | inhibition (Mus musculus [3]) | inhibition in vivo at 100 mg/kg (Mus musculus [4]) [%] | IC50 [5] [µM] | inhibition in vivo at 100 mg/kg (Mus musculus [6]) [%]
1 | Cc1ccc(C(=O)CC2CC(=O)N(c3ccc(S(N)(=O)=O)cc3)C2=O)cc1 (stereo unspecified) | 32.4 | 61.6 | Active | – | – | –
2 | O=C1CCCCC1C1CC(=O)N(Cc2ccccc2)C1=O (stereo unspecified) | – | – | – | 50.5 | 24.5 | 17.1
